From ChEMBL document CHEMBL2176883, “Aminopiperidine sulfonamide Cav2.2 channel inhibitors for the treatment of chronic pain” (J Med Chem, 2012)

What was measured:
[1] = Oral bioavailability in rat at 3 mg/kg; assay type: ADME, organism-based; settings: in vivo
How it was run: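 Rat pharmacokinetics from iv and po arms: 0.6 mg/kg iv with 1.8 mg/kg po, or 1 mg/kg iv with 3 mg/kg po. AUC was normalized to po dose (μM·h·kg/mg). Clearance (mL/min/kg) and half-life come from the iv arm, and F% is oral bioavailability.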

[2] = Plasma concentration in vagotomized dog at 10 mg/kg, iv after 90 mins; assay type: ADME, organism-based, Canis lupus familiaris; design: dose 10 mg/kg, route intravenous
How it was run: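 Anesthetized, vagotomized dogs; intravenous infusion in sequential rising doses of 1, 3 and 10 mg/kg (cumulative); plasma exposure sampled at indicated time points, n = 3.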

[3] = molecular target: T1, Nuclear receptor subfamily 1 group I member 2 (Homo sapiens, UniProt O75469); experiment: Activation of PXR
T1 sequence (O75469 whole entry): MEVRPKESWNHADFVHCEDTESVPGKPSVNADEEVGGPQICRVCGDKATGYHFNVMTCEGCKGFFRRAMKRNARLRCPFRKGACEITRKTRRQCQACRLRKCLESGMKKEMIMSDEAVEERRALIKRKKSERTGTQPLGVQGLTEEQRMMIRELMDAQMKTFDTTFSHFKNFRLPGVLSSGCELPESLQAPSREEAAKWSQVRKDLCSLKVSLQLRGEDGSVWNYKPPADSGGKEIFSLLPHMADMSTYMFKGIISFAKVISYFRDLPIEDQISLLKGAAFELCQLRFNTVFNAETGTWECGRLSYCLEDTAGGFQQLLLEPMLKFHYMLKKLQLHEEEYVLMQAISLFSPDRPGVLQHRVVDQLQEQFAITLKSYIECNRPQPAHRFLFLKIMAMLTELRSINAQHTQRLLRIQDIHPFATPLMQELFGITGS
How it was run: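 PXR activation read as EC50, with maximal activation given as % at 10 μM.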

[4] = molecular target: T2, Voltage-dependent N-type calcium channel subunit alpha-1B (Homo sapiens, UniProt Q00975); experiment: Inhibition of Cav2.2 expressed HEK293 cells assessed as inhibition of calcium flux by FLIPR assay in presence of 30 mM of potassium; assay type: cell-based
How it was run: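 Calcium influx was read with a calcium-sensitive dye on FLIPR Tetra in CBK cells expressing α1B-1, α2-δ and β3a with Kir2.3. Cells were preincubated with compound in 30 mM K+, then channels were opened by 1:1 addition of 140 mM K+ solution. Compounds were screened at 1 μM, then titrated over 10 points (0.001–30 μM) in quadruplicate, mean ± SD. Values are averages of n ≥ 3.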
Target sequence in this assay (Q00975 whole entry): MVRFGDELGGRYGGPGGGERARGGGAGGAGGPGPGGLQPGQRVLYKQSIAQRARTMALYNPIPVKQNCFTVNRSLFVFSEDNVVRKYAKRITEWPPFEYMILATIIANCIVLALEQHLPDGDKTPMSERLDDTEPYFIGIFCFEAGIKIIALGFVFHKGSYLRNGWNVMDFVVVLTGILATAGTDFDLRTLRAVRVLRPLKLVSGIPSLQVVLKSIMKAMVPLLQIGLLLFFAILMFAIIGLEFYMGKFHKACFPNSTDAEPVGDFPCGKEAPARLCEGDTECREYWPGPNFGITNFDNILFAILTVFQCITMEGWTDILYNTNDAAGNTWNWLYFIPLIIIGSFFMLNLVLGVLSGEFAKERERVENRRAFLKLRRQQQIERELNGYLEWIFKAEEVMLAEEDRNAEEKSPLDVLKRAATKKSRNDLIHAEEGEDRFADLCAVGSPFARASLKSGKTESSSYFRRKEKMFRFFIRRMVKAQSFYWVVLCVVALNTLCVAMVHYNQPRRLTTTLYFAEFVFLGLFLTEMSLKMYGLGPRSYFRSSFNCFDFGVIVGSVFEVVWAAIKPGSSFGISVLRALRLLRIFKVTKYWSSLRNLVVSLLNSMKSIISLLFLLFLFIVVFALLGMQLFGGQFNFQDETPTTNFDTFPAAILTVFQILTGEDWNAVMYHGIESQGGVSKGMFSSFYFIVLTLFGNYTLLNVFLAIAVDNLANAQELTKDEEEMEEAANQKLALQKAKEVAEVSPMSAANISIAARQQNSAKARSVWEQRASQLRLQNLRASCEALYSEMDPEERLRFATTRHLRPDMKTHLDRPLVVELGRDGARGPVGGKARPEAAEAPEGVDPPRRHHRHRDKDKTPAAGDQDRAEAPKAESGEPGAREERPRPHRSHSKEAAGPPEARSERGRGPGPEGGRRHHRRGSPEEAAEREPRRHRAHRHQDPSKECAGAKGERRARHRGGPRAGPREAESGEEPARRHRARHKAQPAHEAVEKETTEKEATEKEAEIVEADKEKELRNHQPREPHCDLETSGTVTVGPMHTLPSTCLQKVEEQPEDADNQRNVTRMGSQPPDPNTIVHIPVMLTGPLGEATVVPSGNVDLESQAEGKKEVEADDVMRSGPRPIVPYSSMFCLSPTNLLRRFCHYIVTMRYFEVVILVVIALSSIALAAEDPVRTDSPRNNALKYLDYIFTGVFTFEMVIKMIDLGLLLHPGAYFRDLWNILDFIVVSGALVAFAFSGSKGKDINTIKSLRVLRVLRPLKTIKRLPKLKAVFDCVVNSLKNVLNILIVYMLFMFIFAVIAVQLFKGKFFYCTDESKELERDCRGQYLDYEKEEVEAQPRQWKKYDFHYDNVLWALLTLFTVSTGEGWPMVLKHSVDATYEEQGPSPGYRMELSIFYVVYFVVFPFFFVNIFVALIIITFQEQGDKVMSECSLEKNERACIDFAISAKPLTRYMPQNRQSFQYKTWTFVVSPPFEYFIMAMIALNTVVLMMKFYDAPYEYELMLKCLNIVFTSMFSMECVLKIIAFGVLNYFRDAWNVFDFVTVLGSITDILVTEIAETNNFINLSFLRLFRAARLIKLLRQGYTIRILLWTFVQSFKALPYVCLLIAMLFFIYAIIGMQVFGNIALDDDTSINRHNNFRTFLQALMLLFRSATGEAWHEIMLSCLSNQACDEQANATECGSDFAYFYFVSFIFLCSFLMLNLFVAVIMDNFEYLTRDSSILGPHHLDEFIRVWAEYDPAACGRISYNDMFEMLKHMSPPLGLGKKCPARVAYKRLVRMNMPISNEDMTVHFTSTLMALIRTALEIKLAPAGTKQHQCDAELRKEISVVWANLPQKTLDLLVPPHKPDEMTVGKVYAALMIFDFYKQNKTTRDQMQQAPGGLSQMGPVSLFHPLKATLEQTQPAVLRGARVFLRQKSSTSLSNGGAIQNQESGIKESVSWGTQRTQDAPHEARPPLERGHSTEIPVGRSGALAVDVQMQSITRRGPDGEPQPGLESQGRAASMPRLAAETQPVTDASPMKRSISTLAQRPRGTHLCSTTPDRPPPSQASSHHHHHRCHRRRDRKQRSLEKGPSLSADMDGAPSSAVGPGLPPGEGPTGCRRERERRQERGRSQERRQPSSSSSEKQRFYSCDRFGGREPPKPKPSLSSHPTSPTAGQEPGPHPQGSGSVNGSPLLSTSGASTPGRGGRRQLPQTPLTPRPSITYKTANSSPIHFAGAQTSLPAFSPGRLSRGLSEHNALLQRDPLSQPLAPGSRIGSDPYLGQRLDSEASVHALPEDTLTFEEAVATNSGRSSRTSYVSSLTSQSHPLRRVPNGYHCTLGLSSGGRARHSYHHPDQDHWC

[5] = Fraction unbound in human plasma; assay type: ADME, cell-free
[6] = molecular target: T2, Voltage-dependent N-type calcium channel subunit alpha-1B; experiment: Inhibition of human Cav2.2 expressed CBK cells assessed as inhibition of channel current at <1 uM at holding membrane potential -40 mV by conventional patch clamp electrophysiology assay
How it was run: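 Cav2.2 current block was measured at a depolarized (−40 mV) or hyperpolarized (−90 mV) potential. At −40 mV, n = 2, 3, 4 and 1 at 0.3, 1, 3 and 10 μM. At −90 mV, n = 4 and 6 at 3 and 10 μM. Values are mean ± SEM.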
Target sequence in this assay (Q00975 whole entry, looked up): as the sequence (Q00975 whole entry) above

[7] = Metabolic stability in human liver microsomes assessed as compound remaining at 1 uM after 1 hr; assay type: ADME, Microsome; settings: read-out: Stability
How it was run: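 Compound at 1 μM was incubated with human or rat liver microsomes (1 mg/mL) for 1 h, and the percentage of parent remaining was determined.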

Rattus norvegicus = experiment: Analgesic activity in po dosed rat SNL neuropathic pain model assessed as reversal of mechanical allodynia after 1 to 24 hrs; assay type: functional, organism-based
[8] = Drug metabolism in Sprague-Dawley rat assessed as parent compound level in blood at 10 mg/kg, po after 8 hrs; assay type: ADME, organism-based; design: dose 10 mg/kg, route oral; settings: read-out: Drug metabolism
How it was run: (§1)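 Male Sprague-Dawley rats were given a 10 mg/kg oral dose. Parent and metabolite concentrations were measured in whole blood and brain over time, including 8 h postdose.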

[9] = Tmax in rat at 3 mg/kg; assay type: ADME, organism-based; design: dose 3 mg/kg; settings: in vivo
How it was run: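 Rat pharmacokinetics: 3 mg/kg po arm alongside 1 mg/kg iv; tmax from oral arm, half-life from iv dosing.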

Canis familiaris [10] = experiment: Cardiotoxicity in vagotomized dog assessed as heart rate at 1 to 10 mg/kg, iv up to 90 mins; assay type: toxicity, organism-based, Canis lupus familiaris; design: dose 1-10 mg/kg, route intravenous; settings: in vivo, 1.5 h
How it was run: (§2)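 Anesthetized, vagotomized dogs received an intravenous infusion in sequential rising cumulative doses of 1, 3 and 10 mg/kg. MAP, HR, QRS, PR and QTc were monitored, with plasma exposure sampled at the indicated time points (n = 3).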

[11] = Plasma concentration in rat SNL neuropathic pain model at 10 mg/kg, po after 3 hrs; assay type: ADME, organism-based; design: dose 10 mg/kg, route oral
How it was run: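 Rats with spinal nerve ligation; separate SNL-treated rats given single oral 10 mg/kg dose; plasma exposure measured 3 h postdose.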

Mus musculus [12] = experiment: Antinociceptive activity in Cav2.2 deficient mouse assessed as reversal of complete Freund's adjuvant-induced pain at 30 mg/kg, po after 2 hrs; assay type: functional
PXR = molecular target: T3, PXR (Homo sapiens, UniProt O75469); experiment: Activation of PXR at 10 uM relative to control; settings: read-out: max activation
T3 sequence (O75469 whole entry): T1 sequence (O75469 whole entry)

Blood = experiment: Drug metabolism in Sprague-Dawley rat assessed as 3-trifluoromethylbenzenesulfonamide level in blood at 10 mg/kg, po after 8 hrs; assay type: ADME, organism-based; design: dose 10 mg/kg, route oral; settings: in vivo; how it was run: as §1
Mus musculus [13] = experiment: Antinociceptive activity in Cav2.2 expressing wild type mouse SNL neuropathic pain model assessed as reversal of mechanical allodynia at 30 mg/kg, po after 2 hrs; assay type: functional
How it was run: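 Cav2.2+/+ and Cav2.2−/− mice underwent spinal nerve ligation, then got a single 30 mg/kg oral dose. Mechanical allodynia was scored 2 h postdose.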

Canis familiaris [14] = experiment: Cardiotoxicity in vagotomized dog assessed as mean arterial pressure at 1 to 10 mg/kg, iv up to 90 mins; assay type: toxicity, organism-based, Canis lupus familiaris, Artery; design: dose 1-10 mg/kg, route intravenous; settings: in vivo, 1.5 h; how it was run: as §2
Mus musculus [15] = experiment: Antinociceptive activity in Cav2.2 expressing wild type mouse assessed as reversal of complete Freund's adjuvant-induced pain at 30 mg/kg, po after 2 hrs; assay type: functional

For CS(=O)(=O)c1ccc(F)cc1C(=O)N1CCC(N(C2CC2)S(=O)(=O)c2cccc(C(F)(F)F)c2)CC1, the bioavailability [1] was 99%, the concentration at 1.5 h [2] was 20400 nM and the EC50 [3] was 430 nM. It also gave an IC50 [4] of 560 nM, a fraction unbound [5] of 0.014 and an inhibition [6] of over 50%. The remaining at 1 h, 1 µM [7] was 30%, the Activity (Rattus norvegicus) was “Dose-dependent effect” and the concentration at 8 h [8] was 310 nM. The Tmax [9] was 1.7 h, the Activity (Canis familiaris [10]) was “Non-toxic” and the concentration at 3 h [11] was 1260 nM. The Activity (Mus musculus [12]) was 4%, the Emax at 10 µM (PXR) was 124% and the Drug metabolism (Blood) was 6.1 µM. The Activity (Mus musculus [13]) was 38%, the Activity (Canis familiaris [14]) was “Non-toxic” and the Activity (Mus musculus [15]) was 35%.
